The target of data set [1] is T1, DNA topoisomerase 1 (Homo sapiens) (UniProt P11387).
T1 sequence (whole entry): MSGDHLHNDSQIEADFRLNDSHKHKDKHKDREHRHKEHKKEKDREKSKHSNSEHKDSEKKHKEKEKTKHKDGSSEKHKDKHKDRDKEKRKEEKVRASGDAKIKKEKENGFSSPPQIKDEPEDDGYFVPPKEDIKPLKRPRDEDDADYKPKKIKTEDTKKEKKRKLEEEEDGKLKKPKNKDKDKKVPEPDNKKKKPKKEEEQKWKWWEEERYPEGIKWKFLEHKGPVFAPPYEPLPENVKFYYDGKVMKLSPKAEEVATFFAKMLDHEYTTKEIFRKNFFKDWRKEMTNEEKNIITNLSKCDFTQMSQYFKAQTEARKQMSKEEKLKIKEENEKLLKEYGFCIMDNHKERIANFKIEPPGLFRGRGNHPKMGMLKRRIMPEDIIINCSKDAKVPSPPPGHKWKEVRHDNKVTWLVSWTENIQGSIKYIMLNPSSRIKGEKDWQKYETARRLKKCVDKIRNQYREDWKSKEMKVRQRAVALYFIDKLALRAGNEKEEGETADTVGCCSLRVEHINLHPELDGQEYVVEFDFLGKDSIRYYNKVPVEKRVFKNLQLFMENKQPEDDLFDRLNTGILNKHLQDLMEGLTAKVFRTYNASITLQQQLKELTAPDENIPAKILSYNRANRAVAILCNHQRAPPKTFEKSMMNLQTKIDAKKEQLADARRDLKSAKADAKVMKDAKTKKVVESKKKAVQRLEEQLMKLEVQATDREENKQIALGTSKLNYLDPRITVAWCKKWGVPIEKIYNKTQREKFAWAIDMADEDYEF
Nature of the data set: Inhibition of recombinant Top1 (unknown origin) assessed as Top 1 mediated DNA cleavage using 3'-[32P]-labeled 117 bp DNA as substrate at 0.1 to 100 uM after 20 mins by PAGE analysis. The procedure, abridged: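 About 2 nM 3'-[32P]-labeled DNA with recombinant Top1 in 10 mM Tris-HCl pH 7.5, 50 mM KCl, 5 mM MgCl2, 0.1 mM EDTA, 15 μg/mL BSA, 25 °C, 20 min. Compound at 0.1, 1, 10 and 100 μM. Stopped with 0.5% SDS and formamide dye, then run on 20% denaturing PAGE with phosphorimaging.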

Data set [2] relates to OVCAR-3. The data set can be described thus: Antiproliferative activity against human OVCAR3 cells assessed as growth inhibition. The data set is classed as functional. An outline of the steps:
(§1)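 NCI-60 screen: single-dose pre-screen at 10 μM, then five concentrations from 0.01 to 100 μM. Values beyond the tested range are recorded as 0.01 or 100 μM.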

For data set [3], the system named is UACC-62. The data set can be described thus: Antiproliferative activity against human UACC62 cells assessed as growth inhibition. The data set is classed as functional. An outline of the steps:
as §1

Data set [4] has as its system SF-539. Nature of the data set: Antiproliferative activity against human SF539 cells assessed as growth inhibition. The data set is classed as functional. An outline of the steps: as §1
Data set [5] addresses T2, Tyrosyl-DNA phosphodiesterase 2 (Homo sapiens, UniProt O95551).
T2 sequence (O95551 whole entry): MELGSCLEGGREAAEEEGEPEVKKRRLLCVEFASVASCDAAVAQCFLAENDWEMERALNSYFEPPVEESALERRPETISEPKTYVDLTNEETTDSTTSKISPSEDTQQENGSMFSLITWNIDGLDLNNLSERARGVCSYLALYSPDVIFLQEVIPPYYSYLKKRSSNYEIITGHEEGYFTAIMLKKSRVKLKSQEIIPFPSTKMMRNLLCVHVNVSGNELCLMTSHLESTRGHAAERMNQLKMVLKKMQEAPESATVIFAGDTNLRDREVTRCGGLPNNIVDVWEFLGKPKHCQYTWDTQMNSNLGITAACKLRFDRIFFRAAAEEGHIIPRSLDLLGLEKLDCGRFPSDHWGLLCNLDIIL
The data set can be described thus: Inhibition of recombinant human TDP2 using 3'-labeled alpha-[32P]-cordycepin as substrate after 15 mins.

The subject of data set [6] is HCT-116. The data set can be described thus: Antiproliferative activity against human HCT116 cells assessed as growth inhibition. The data set is classed as functional. The procedure, abridged:
as §1

Data set [7] relates to MCF7. Nature of the data set: Antiproliferative activity against human MCF7 cells assessed as growth inhibition. It counts as functional. The procedure, abridged:
as §1

Data set [8] deals with HOP-62. Nature of the data set: Antiproliferative activity against human HOP62 cells assessed as growth inhibition. It counts as functional. The procedure, abridged:
as §1

Data set [9] has as its system SN12C. The data set can be described thus: Antiproliferative activity against human SN12C cells assessed as growth inhibition. It counts as functional. An outline of the steps: as §1
Data set [10] has as its system DU-145. The data set can be described thus: Antiproliferative activity against human DU145 cells assessed as growth inhibition. The data set is classed as functional. An outline of the steps: as §1
The nature of data set [11]: Toxicity in zebrafish embryo assessed as survival at 10 uM preincubated for 1 hr measured after 24 to 120 hrs (reference value: 82.5 to 86.2%). Set-up: species or system Danio rerio. The following applies: zebrafish embryos.
The nature of data set [12]: Toxicity in zebrafish embryo assessed as survival at 1 uM preincubated for 1 hr measured after 72 hrs (reference value: 82.5 +/- 8.4%). The following applies: zebrafish embryos. Set-up: species or system Danio rerio.
Data set [13] is described as follows: Toxicity in zebrafish embryo assessed as survival at 0.01 uM preincubated for 1 hr measured after 72 hrs (reference value: 82.5 +/- 8.4%). As to conditions: zebrafish embryos. The arrangement: species or system Danio rerio.
Data set [14] is described as follows: Toxicity in zebrafish embryo assessed as survival at 0.01 uM preincubated for 1 hr measured after 48 hrs (reference value: 84.4 +/- 8.5%). The arrangement: species or system Danio rerio. As to conditions: zebrafish embryos.
For data set [15], the species on record is Danio rerio. The data set can be described thus: Toxicity in zebrafish embryo assessed as hatching rate at 0.1 uM preincubated for 1 hr measured after 24 to 120 hrs. The following applies: in vivo. An outline of the steps:
(§2)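 Wild-type AB zebrafish embryos, 4 clutch replicates of 40 embryos each, held at 28 °C through 120 hpf. Exposed in Petri dishes to 10, 1, 0.1 or 0.01 μM compound in filtered fish water with 0.1% DMSO. Water-only and DMSO controls included. Mortality, hatching and gross malformations observed.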

Data set [16] can be described thus: Toxicity in zebrafish embryo assessed as survival at 0.01 uM preincubated for 1 hr measured after 120 hrs (reference value: 82.5 +/- 8.4%). As to conditions: zebrafish embryos. The arrangement: species or system Danio rerio.
For data set [17], the species on record is Danio rerio. Nature of the data set: Toxicity in zebrafish embryo assessed as increase in bent tail at 0.1 uM preincubated for 1 hr measured after 24 to 120 hrs. As to conditions: in vivo. An outline of the steps: as §2
Data set [18] can be described thus: Toxicity in zebrafish embryo assessed as survival at 0.1 uM preincubated for 1 hr measured after 72 hrs (reference value: 82.5 +/- 8.4%). The arrangement: species or system Danio rerio. The following applies: zebrafish embryos.
Data set [19] can be described thus: Toxicity in zebrafish embryo assessed as survival at 1 uM preincubated for 1 hr measured after 96 hrs (reference value: 82.5 +/- 8.4%). Set-up: species or system Danio rerio. The following applies: zebrafish embryos.
A short description of data set [20]: Toxicity in zebrafish embryo assessed as survival at 0.1 uM preincubated for 1 hr measured after 96 hrs (reference value: 82.5 +/- 8.4%). The arrangement: species or system Danio rerio. The following applies: zebrafish embryos.
A short description of data set [21]: Toxicity in zebrafish embryo assessed as survival at 0.1 uM preincubated for 1 hr measured after 48 hrs (reference value: 84.4 +/- 8.5%). The following applies: zebrafish embryos. Set-up: species or system Danio rerio.
Data set [22] is described as follows: Toxicity in zebrafish embryo assessed as survival at 1 uM preincubated for 1 hr measured after 120 hrs (reference value: 82.5 +/- 8.4%). Set-up: species or system Danio rerio. As to conditions: zebrafish embryos.
Data set [23] is described as follows: Toxicity in zebrafish embryo assessed as survival at 1 uM preincubated for 1 hr measured after 24 hrs (reference value: 86.2 +/- 8.5%). The arrangement: species or system Danio rerio. The following applies: zebrafish embryos.
The test system of data set [24] is Danio rerio. Nature of the data set: Toxicity in zebrafish embryo assessed as increase in yolk sac edema at 0.1 uM preincubated for 1 hr measured after 24 to 120 hrs. The following applies: in vivo. An outline of the steps: as §2
Data set [25] in a line: Toxicity in zebrafish embryo assessed as survival at 0.1 uM preincubated for 1 hr measured after 120 hrs (reference value: 82.5 +/- 8.4%). The arrangement: species or system Danio rerio. The following applies: zebrafish embryos.
The nature of data set [26]: Toxicity in zebrafish embryo assessed as survival at 0.01 uM preincubated for 1 hr measured after 24 hrs (reference value: 86.2 +/- 8.5%). The arrangement: species or system Danio rerio. The following applies: zebrafish embryos.
Data set [27] in a line: Toxicity in zebrafish embryo assessed as survival at 1 uM preincubated for 1 hr measured after 48 hrs (reference value: 84.4 +/- 8.5%). The arrangement: species or system Danio rerio. As to conditions: zebrafish embryos.
Data set [28] is described as follows: Toxicity in zebrafish embryo assessed as survival at 0.1 uM preincubated for 1 hr measured after 24 hrs (reference value: 86.2 +/- 8.5%). The arrangement: species or system Danio rerio. As to conditions: zebrafish embryos.
Data set [29] can be described thus: Toxicity in zebrafish embryo assessed as survival at 0.01 uM preincubated for 1 hr measured after 96 hrs (reference value: 82.5 +/- 8.4%). Set-up: species or system Danio rerio. As to conditions: zebrafish embryos.

SMILES strings stand for the structures. Activity calls are given as the source filed them. The rule behind the calls is not given here.

For the compound `CCNCCCn1c2c(c3ccc(Cl)cc3c1=O)C(=O)c1cc(OC)cnc1-2`, the “Top1-mediated DNA cleavage activity (active/not active)” value in data set [1] was “Active”. Further, the GI50 (as a rule, the concentration giving 50% growth inhibition) in data set [2] was 2130 nM; in data set [3] it was 532 nM; in [4] it was 506 nM; in data set [6] it was 203 nM; in data set [7] it was < 10 nM; in data set [8], 122 nM. Also, the GI50 in [9] is 675 nM; in data set [10], 208 nM. The IC50 (commonly the midpoint of a concentration-inhibition curve) in data set [5] is > 111000 nM.
For the compound `COc1cnc2c(c1)C(=O)c1c-2n(CCCn2ccnc2)c(=O)c2cc(Cl)ccc12`, the survival at 10 µM in data set [11] came to 0%. For the same compound, in data set [12], the survival at 72 h, 1 µM came out at 1.2%. In addition, the survival at 72 h, 0.01 µM in data set [13] is 63.1%. For the same compound, in data set [14], the survival at 48 h, 0.01 µM is 65.6%. Besides, the Activity entry in [15], in [17] and in data set [24] was “Non-Toxic” in each case. In data set [16], the survival at 120 h, 0.01 µM was 61.9%. Also, the survival at 72 h, 0.1 µM in data set [18] is 51.9%. Moreover, the “Top1-mediated DNA cleavage activity (active/not active)” value in [1] is “Active”. For the same compound, the survival at 96 h, 1 µM in data set [19] is 1.2%. The survival at 96 h, 0.1 µM in data set [20] came to 50.6%. In addition, in data set [21], the survival at 48 h, 0.1 µM is 54.4%. In data set [22], the survival at 120 h, 1 µM was 1.2%. Besides, the GI50 in data set [2] was 120 nM; in [3] it was 28 nM; in data set [4], 38 nM; in [6], 14 nM; in data set [7] it was < 10 nM; in [8], 20 nM. Besides, the GI50 in [10] came out at 43 nM. Besides, in data set [23], the survival at 24 h, 1 µM was determined as 10.6%. Besides, the survival at 120 h, 0.1 µM in [25] amounted to 50.6%. The survival at 24 h, 0.01 µM in data set [26] was 67.5%. Moreover, the survival at 48 h, 1 µM in [27] amounted to 1.2%. Further, the survival at 24 h, 0.1 µM in data set [28] turned out to be 55.6%. Further, the survival at 96 h, 0.01 µM in data set [29] came to 61.8%.

The values are drawn from ChEMBL document CHEMBL4038309, “Design and Synthesis of Chlorinated and Fluorinated 7-Azaindenoisoquinolines as Potent Cytotoxic Anticancer Agents That Inhibit Topoisomerase I” (J Med Chem, 2017).
